This passage reports fluorescence artifact activation results from PubChem BioAssay AID504382 (The Scripps Research Institute Molecular Screening Center, 2011).

Out of some 2,500 compounds screened, about 460 (18%) were called active.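 The calls were made as follows: active = mean activation above a cutoff of low control average plus 3 SD from the earlier screen (cut at about 12% in these data); inactive = the rest.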 A selection follows.

The nature of this assay: compound fluorescence interference without thin filaments, confirmation, artefact control for cardiac RTF calcium sensitizer project, biochemical (AID 504382). To be noted: IANBD fluorescence interference counterscreen, buffer, EC20 Ca2+; at 7.2 µM; active compounds read high; scaled: EC20 calcium 0, EC100 calcium 100. The procedure, abridged: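 Also added: EC20 calcium, 0.472 mM; dosing: single nominal 7.2 µM compound dose, 0.7% DMSO final; timing: 15 min, 25 °C; detection: fluorescence intensity, excitation 480 nm, emission 540 nm; replicates: each compound tested in triplicate wells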
For orientation: The purpose of a counterscreen is to sort out artefacts and off-target activity.
As for `CSc1ccc(C2NC(=O)c3c(sc4c3CCN(C)C4)N2)cc1` (stereo not given), the fluorescence artifact activation was 4.52% (inactive). To `CN1CCc2c(sc3c2C(=O)NC(c2cccs2)N3)C1` (stereo not given) belongs 0.27% (inactive); to `N#CC(C(=O)NCc1ccccc1)c1nc2ccccc2nc1N1CCCC1` (stereo not given), -0.08% (inactive). To `Cc1ccc(N2C(=O)C3C(C(=O)c4ccccc4)=NN(c4ccccc4)C3C2=O)cc1` (stereo not given) belongs 5.76% (inactive). With `O=c1cc(CN2CCCc3ccccc32)nc2sccn12` the figure was 0.01% (inactive); with `O=C(CSc1nc2ccccc2s1)NNC(=S)Nc1ccccc1`, 193% (active). As for `O=C(C1=NN(c2ccccc2)C2C(=O)N(c3ccc(Cl)cc3)C(=O)C12)c1ccccc1` (stereo not given), the fluorescence artifact activation is -0.02% (inactive). In the case of `O=C(CCN1C(=O)/C(=C/c2cccs2)SC1=S)NNC(=O)c1cccc(O)c1`, the fluorescence artifact activation was -0.08% (inactive). With `CCOC(=O)/C(=C\C=C1/Sc2ccccc2N1CC)C(C)=O` the figure was 0.04% (inactive); with `O=C(c1cnc2ccccc2n1)N1CCN(c2ccc(C(F)(F)F)cn2)CC1`, 5.21% (inactive); with `COc1ccccc1CNc1cc(C)ccc1C`, 415% (active). On to `Nc1nnnn1/N=C/c1cc(Cl)cc(Cl)c1O`, for which the fluorescence artifact activation was 0.11% (inactive). With `CCOC(=O)c1ccc[n+](CC(=O)Nc2cc(C(F)(F)F)ccc2Cl)c1` the figure was 2.39% (inactive). To `COC(=O)C1=C(O)/C(=C\c2ccc(CNS(=O)(=O)c3ccc(Cl)cc3)o2)N=C1C` belongs 0.18% (inactive); to `Cc1cc(=O)oc2cc(OCC(=O)OCC(=O)NC(C)C)ccc12`, -0.02% (inactive); to `CCC(C)(C)NC(=O)C(c1ccc(F)cc1)N(Cc1ccco1)C(=O)c1cnccn1` (stereo not given), 18.7% (active).

In the case of `COc1ccc(NC(=O)Cc2ccccc2)cn1`, the fluorescence artifact activation was 0.04% (inactive). For the molecule `O=c1c2ccccc2cnn1Cc1n[nH]c(=S)n1-c1ccccc1Cl`, the fluorescence artifact activation was 2.78% (inactive).

On to `Cc1cc(C)nc(NC(=O)c2ccc(Cl)c(Cl)c2)n1`, for which the fluorescence artifact activation was 0.33% (inactive). To `CCS(=O)(=O)N1Cc2ccccc2CC1C(=O)Nc1ccc(OC)cc1OC` (stereo not given) belongs 0.07% (inactive); to `Cc1ccc(NC(=O)c2cc(C(=O)c3cc(Cl)ccc3O)cn(-c3ccc(C)cc3)c2=O)cc1`, 3.68% (inactive). With `CC(C)CCN1C(=O)c2cccc3c(N)ccc(c23)C1=O` the figure was 1.45% (inactive); with `CC(=O)N1CCN(S(=O)(=O)c2cccc(C(=O)NNC(=O)c3ccc(Br)cc3)c2)CC1`, 0.4% (inactive). To `CN(C)c1ccc(/C=C2\SC(N3CCCCC3)=NC2=O)cc1` belongs 193% (active); to `O=C(NC1CC1)c1cccc2c1C(=O)c1ccc(N3CCC(Cc4ccccc4)CC3)cc1S2(=O)=O`, -0.05% (inactive).

For the molecule `O=C(N/N=C/c1ccc([N+](=O)[O-])cc1)c1cc(-c2ccc3c(c2)OCO3)n[nH]1`, the fluorescence artifact activation was 0.03% (inactive). For `O=C(O)CN1C(=O)/C(=C/c2ccc(SCc3ccccc3)o2)SC1=S`, the fluorescence artifact activation was 11.5% (inactive). With `C#CCOCCOCCOCCNc1nc(N2CCN(C(=O)Cn3cc(CCCCN)nn3)CC2)nc(N2CCN(C(=O)Cn3cc(CC(C)O)nn3)CC2)n1` (stereo not given) the figure was -0.09% (inactive); with `CN(C)c1ccc(/C=C/C(=O)c2ccccc2O)cc1`, 0% (inactive); with `COc1ccc(CCNc2cc(C)[nH]c(=O)c2)cc1OC`, 0.6% (inactive). To `CCOC(=O)COn1c(=O)c(-c2cc3ccccc3o2)[n+]([O-])c2ccccc21` belongs -0.09% (inactive); to `Cc1ccc(S(=O)(=O)N2CC(C(=O)O)=CC[C@H]2c2ccc(Cl)cc2)cc1`, 0.03% (inactive); to `Cc1cc(/C=C2\SC(=S)N(Cc3ccco3)C2=O)c(C)n1-c1cccnc1`, 10.8% (inactive). To `N#C/C(=C/c1ccc(-c2ccccc2)o1)c1nc(-c2cccs2)cs1` belongs 19.2% (active). In the case of `CCOC(=O)CN1C(=O)N[C@@H](c2cccc(C(F)(F)F)c2)C(C(=O)OC)=C1C`, the fluorescence artifact activation is 0.03% (inactive). With `CC(C)(C)OC(=O)N1CC=C2C(C#N)=C(N)C(C#N)(C#N)C(c3cccs3)C2C1` (stereo not given) the figure was -0.03% (inactive). To `CCN1CC=C2C(C#N)=C(N)C(C#N)(C#N)C(CCc3ccccc3)C2C1` (stereo not given) belongs 0.03% (inactive); to `CN1/C(=C\C=C2/SC(=S)N(CC(=O)O)C2=O)C(C)(C)c2ccccc21`, 0.11% (inactive). With `COc1ccc(NC(=O)Nc2cccnc2)c(OC)c1` the figure was 0.16% (inactive); with `COc1ccc(CNC(=O)c2sc(=S)n(-c3ccccc3)c2N)cc1`, 9.19% (inactive). For `FC(F)(F)c1ccc(-c2nc(=S)[nH][nH]2)cc1`, the fluorescence artifact activation was -0.01% (inactive).

With `CCCC1C(c2ccccc2)C(C#N)(C#N)C2(C#N)CC1(N)NC2=O` (stereo not given), the fluorescence artifact activation was 0.01% (inactive). With `Cc1cc(C)n(C2CCCCC2OC(=O)CCc2ccccc2)n1` (stereo not given) the figure was 13% (active); with `COC(=O)c1ccc(Oc2c(F)c(F)nc(N3CCOCC3)c2F)cc1`, -0.07% (inactive).

For the molecule `COC(=O)[C@@H]1C[C@@]2(O)[C@H](O)[C@H](O)[C@H](O)C[C@H]2N1C/C=C/c1ccccc1`, the fluorescence artifact activation was 2.09% (inactive). To `Cc1c(O)c(=O)c2ccccc2n1C` belongs 2.22% (inactive); to `COc1ccc(-c2cc(C(F)(F)F)nc(S(=O)(=O)CCCC(=O)Nc3cc(C)on3)n2)cc1OC`, 3.3% (inactive); to `O=c1cc(-c2ccccc2)oc2ccc(Br)cc12`, 0.06% (inactive).

For the molecule `COC1=C/C(=C/c2c(N)n3c(nc2=O)sc2cc(S(C)(=O)=O)ccc23)C=CC1=O`, the fluorescence artifact activation is 0.11% (inactive). To `CN1CCc2c(sc3c2C(=O)NC(c2ccccn2)N3)C1` (stereo not given) belongs 0.36% (inactive).

Regarding `COc1ccc(N(C)S(=O)(=O)c2ccc(Cl)c(C(=O)NCCc3ccc(Cl)cc3)c2)cc1`, the fluorescence artifact activation is 35.3% (active).

For `C[C@@H]1C=C(C(=O)N2CCOCC2)O[C@H](OCc2ccc(CO)cc2)C1`, the fluorescence artifact activation was 0.97% (inactive). Regarding `CCN1/C(=C/c2ccc3cc(C)cc(C)c3[n+]2CC)Sc2cc(C)ccc21`, the fluorescence artifact activation was 0.44% (inactive). To `FC(F)(F)c1cccc(-c2nc(COc3ccc(Cl)cc3Cl)no2)c1` belongs 2280% (active). To `CCC(CO)[n+]1c(C)cc(/C=C2\Sc3ccccc3N2Cc2ccccc2)cc1C` (stereo not given) belongs 0.01% (inactive); to `COc1ccc(CN(Cc2cccn2C)S(=O)(=O)c2ccccc2)cc1`, 0.19% (inactive).

Take `CCN(C(=O)c1cc2ccccc2oc1=O)c1ccccc1`: the fluorescence artifact activation was 1.56% (inactive). For `O=C(N/N=C/c1c(O)n(-c2ccc(Cl)cn2)c(=O)c2ccccc12)c1ccncc1`, the fluorescence artifact activation was 0.02% (inactive). Take `O=C(OCCN1C(=O)c2cccc3c(N4CCOCC4)ccc(c23)C1=O)c1ccccc1Cl`: the fluorescence artifact activation is 0.47% (inactive).

On to `Cc1ccc(-c2nc(N)n(C(=O)c3cccnc3)n2)cc1`, for which the fluorescence artifact activation was 57.1% (active).

On to `CCOc1ccc(N(C(=O)CNC(=O)c2ccco2)C(C(=O)NC2CCCC2)c2ccncc2)cc1` (stereo not given), for which the fluorescence artifact activation is 0.08% (inactive). With `C=CCN1C(=O)c2ccccc2NC1c1cc(Br)cs1` (stereo not given) the figure was 7.88% (inactive); with `COc1ccc2nc3ccccc3[n+]([O-])c2c1`, 2.24% (inactive).

On to `CN(C)NC(=O)c1ccc([N+](=O)[O-])s1`, for which the fluorescence artifact activation is 7.24% (inactive). For `O=C(Nc1ccccc1)C1=C[C@H](c2ccc3c(c2)OCO3)C[C@H](OCCCCO)O1`, the fluorescence artifact activation is 1.74% (inactive). For `COc1ccc(/C=C2/SC(c3ccc(C)cc3)=NC2=O)cc1OC`, the fluorescence artifact activation is 6.74% (inactive).

Take `COc1cccc2cc(-c3nc(-c4cccs4)cs3)c(=O)oc12`: the fluorescence artifact activation is -0.05% (inactive). Take `Oc1cccc(Nc2nc(O)c(/C=C3\C=Nc4ccccc43)s2)c1`: the fluorescence artifact activation is 43% (active). Consider `COc1ccccc1C(=O)n1nc(-c2ccccc2)nc1N`, for which the fluorescence artifact activation is -0.09% (inactive). Take `CCNC(=S)N/N=C/c1sc(N2CCCCC2)nc1-c1cccs1`: the fluorescence artifact activation is 0.09% (inactive). As to `CC1=CC2=NC(=O)/C(=C\c3ccc(-c4cccc(Cl)c4)o3)C(=N)N2O1`, the fluorescence artifact activation is 7.64% (inactive). For `CCOC(=O)/C(=C\c1ccc(N2CCC(c3ccccc3)=N2)cc1)C(C)=O`, the fluorescence artifact activation was -0.05% (inactive). To `CCN(C(=O)CSc1nnc(COc2ccccc2F)n1N)c1c(N)n(Cc2ccccc2)c(=O)[nH]c1=O` belongs 382% (active); to `COc1cc(/C=C2\Oc3cc(O)ccc3C2=O)ccc1O`, 0.16% (inactive); to `CSC1=NSC2=NC(=O)/C(=C/c3coc4ccccc4c3=O)C(=N)N12`, 0.27% (inactive).

As to `C=CCNC(=O)NC(=O)COC(=O)CC(NC(N)=O)c1ccc(Cl)cc1` (stereo not given), the fluorescence artifact activation is 50.5% (active). With `CCCCC1=CC2=C(c3ccco3)C(=O)C(C)(OC(=O)c3ccc(OC)cc3)C(=O)C2=CN1CCc1ccccn1` (stereo not given) the figure was 5.57% (inactive); with `CCNC(=O)/C(C#N)=C/c1c(N2CCN(Cc3ccc4c(c3)OCO4)CC2)nc2c(C)cccn2c1=O`, 0.06% (inactive); with `Brc1ccc2[nH]c3nc(SCCN4CCOCC4)nnc3c2c1`, 0.16% (inactive).

Take `CC(C)(C)C(=O)/C=c1\s/c(=C\c2ccc(-c3ccc([N+](=O)[O-])cc3)o2)c(=O)n1CC(=O)NC(N)=O`: the fluorescence artifact activation is 7.12% (inactive). To `CCOC(=O)C1CCCN(C(=O)c2cccc(S(=O)(=O)N3CC(C)OC(C)C3)c2)C1` (stereo not given) belongs 0.05% (inactive).

For `CCCCCCc1cc2cc(-c3nnc(-c4ccccc4)o3)c(=O)oc2cc1O`, the fluorescence artifact activation is 0.03% (inactive). With `COc1cccc(CNC(=O)CN(C)S(=O)(=O)c2cnc[nH]2)c1` the figure was 41.4% (active). With `O=C(N/N=C\c1c(O)ccc2ccccc12)c1cncc(Br)c1` the figure was 0.16% (inactive).

Turning to `N#C/C(=C\c1coc2ccc(O)cc2c1=O)C(=O)Nc1nc2ccccc2s1`, the fluorescence artifact activation was 1.92% (inactive). With `COc1ccc(OC)c(NC(=O)CNC(=O)Cn2c(C)cc3ccccc3c2=O)c1` the figure was 1380% (active); with `CN1CC=C2C(C#N)=C(N)C(C#N)(C#N)[C@H](c3cccc(Cl)c3)C2C1` (stereo not given in full), 10.2% (inactive); with `COCCn1c(C)cc(C(=O)COC(=O)c2ccc(Cl)c(S(N)(=O)=O)c2)c1C`, 3.98% (inactive). For the molecule `Cc1ccc([N+](=O)[O-])c(OCCCN2C(=O)NC(C)(C)C2=O)c1`, the fluorescence artifact activation is 0.02% (inactive).

As for `O=C(c1cc(Cl)ccc1O)N1CCN(S(=O)(=O)c2cccs2)CC1`, the fluorescence artifact activation was 114% (active).
